# Shown are actives, neighbours in structure and some others; about 3.8% of the full set was active somewhere.
# RAM network inh: inhibitors of the yeast RAM network, primary screen, dse1pr::URA3 reporter, 5-FOA selection. S. cerevisiae dse1pr::URA3 reporter, 5-FOA growth OD615, 2 d; analog-sensitive cbk1-as2 kinase mutant strain. inhibition, % at 50 µM. 1.8% of 190,000 active. AID 868, 2007;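 active = inhibition above a set limit, 3 SD over mean compound inhibition, cut at about 8.4% in these data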;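 also: inhibition rescues growth on 5-FOA so higher OD means more RAM inhibition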
# BB579 growth dn: growth inhibitors of yeast BB579 in restrictive medium, primary screen, yeast lifespan-shortening project, S. cerevisiae | OD615, 48 h | inhibition, % at 10 µM | AID 804, 2007 | 0.51% of 140,000 active;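 active = inhibition above a set limit, 3 SD over the mean compound inhibition, cut at about 44% in these data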
#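 Assay system: S. cerevisiae DeaD strain BB579 yeast. Medium: CSMM-D restrictive synthetic medium containing dextrose (glucose). Times: 4 h cell preincubation, 48 h compound exposure, 30 °C humidified. Signal: OD615 turbidity measurement. Benchmarks: positive control amphotericin B 10 µg/mL.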
# Measles CPE: compounds protecting cells from measles virus cytopathic effect, primary screen, measles RdRp inhibitor project, single point, MLSMR library, absorbance. Measles virus-infected cells, CPE protection. protection (pct of control), % at 4 µM. 1.5% of 140,000 active. AID 841, 2007; in the data active = protection mostly above about 24%, no sharp cut-off; inactive = mostly below about 26%
# Yeast life ext: compounds extending yeast replicative lifespan, primary screen, S. cerevisiae, OD615; S. cerevisiae growth with nicotinamide; deaD strain in restrictive glucose medium; 0.68% of 130,000 active; inhibition of the nicotinamide effect, % at 10 µM;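 active = inhibition above a set limit, placed 3 SD over the median of all compounds, cut at about 26% in these data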
#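 Assay system: engineered S. cerevisiae DeaD replicative-lifespan strain, galactose-grown log-phase cells; Buffer or medium: CSMM-D glucose medium, restrictive; Probe or stimulus: nicotinamide 1.5 mM; Compound: single dose 10 µM compound, 0.25% DMSO; Schedule: 4 h preincubation then 48 h treatment at 30 °C; Technique: OD615 measurement.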
# RAM efflux-def: 5-FOA growth of efflux-deficient control yeast, dose response, counter-screen for RAM network inhibitor project, S. cerevisiae, OD615 | 1,200 tested, under 10 active | S. cerevisiae efflux-deficient reporter strain, 5-FOA growth OD615, 2 days | max inhibition, % | shares compounds with RAM network inh; call rule not given here
# A number is an active result; – = inactive; · = no result given.
SMILES,RAM network inh,BB579 growth dn,Measles CPE,Yeast life ext,RAM efflux-def
CCn1c(NCc2ccccc2NS(=O)(=O)c2ccc(C)cc2)nc2ccccc21,–,–,–,–,·
CC1Cc2ccccc2N1S(=O)(=O)c1cccc(C(=O)N2CCN(c3ncccn3)CC2)c1 (stereo not drawn),–,·,·,·,·
O=C(CSc1ccccc1)N(c1ccc(Br)cc1)c1nccs1,12.4,–,–,–,–
Cc1[nH]n(-c2ccccc2)c(=O)c1N=Nc1cccc(S(=O)(=O)N2CCOCC2)c1,–,–,–,–,·
Cc1nn(CCc2nn[nH]n2)c2nc(-c3ccc(C4CCCCC4)cc3)cc(C(F)(F)F)c12,15,·,·,·,–
O=S(=O)(NCCc1csc(-c2ccc(C(F)(F)F)cc2)n1)c1ccc2c(c1)OCCO2,12,–,–,–,–
Cc1cccc(NC(=O)/C(C#N)=C/c2ccc(Sc3ccccc3)o2)c1C,14,–,–,–,–
COc1cccc(/C=C/C(=O)Nc2ccccc2N2CCOCC2)c1,–,·,·,·,·
CCSc1nnc2ccc(-c3ccco3)nn12,–,·,·,·,·
CCCCn1c(=O)c(CCC(=O)OC(C)C(=O)Nc2cccc(Cl)c2Cl)nc2ccccc21 (stereo not drawn),16.1,–,–,–,–
CC(Sc1cccc[n+]1[O-])C(=O)Nc1ccc(Oc2ccccc2)cc1 (stereo not drawn),–,·,·,·,·
C=C(C)COc1ccc(-c2[nH]ncc2-c2ccc(OC)c(OC)c2)c(O)c1,14.0,–,–,–,–
O/N=C/c1cc(Br)ccc1OCc1cccc(F)c1,12,–,–,–,–
C(=N\N(c1ccccc1)c1ccccc1)/c1ccc2c(c1)OCO2,14.1,–,–,–,–
CC(C)=CCc1c2c(c3occ(-c4ccc(O)cc4)c(=O)c3c1O)C=CC(C)(C)O2,16.7,·,·,·,–
COc1ccc(-c2nc3ccccc3c(=O)n2CCOc2cc(C)ccc2C)cc1,14,–,–,–,–
O=C(CN(C(=O)CSc1nnc(COc2ccccc2)o1)c1ccc(F)cc1)NC1CCCC1,15.4,–,–,–,–
CC(C)Oc1ccc(Cc2cnc(=S)[nH]c2N)cc1,–,·,·,·,·
O=C(COC(=O)CCCNC(=O)c1ccc(Cl)cc1)NCc1ccccc1Cl,–,–,–,–,·
[O-][n+]1c2c(c3c4non(O)c4ccc31)CCCC2,–,–,–,–,·
Cc1csc2c(=O)[nH]cnc12,–,·,·,·,·
COc1ccc(C(C)=O)cc1CSc1nc2ccccc2c(=O)n1-c1ccccc1,–,–,–,–,·
CN1C(=O)C(O)(c2nnc(-c3ccccc3)o2)c2ccccc21 (stereo not drawn),–,·,·,·,·
COc1ccccc1OCC(=O)Nc1ccc(CSc2ccccc2)cc1C,17.8,–,–,–,–
CCOC(=O)c1cccc(NC(=O)CSc2nnnn2C)c1,–,–,–,–,·
SMILES,RAM network inh,BB579 growth dn,Measles CPE,Yeast life ext,RAM efflux-def
Cc1ccc(N2N=C(c3ccc(F)cc3)CC2c2ccco2)cc1 (stereo not drawn),12.1,·,·,·,–
CC(=O)Nc1ccc(OS(=O)(=O)c2c(C)cc(C)cc2C)cc1,–,·,·,·,·
O=C(c1ccccc1)N(Cc1cccnc1)C1(C(=O)Nc2ccccc2)CCCCC1,16.2,–,–,–,–
COc1ccc(C(=O)N2CCN(c3c(C)cccc3C)CC2)cc1OC,–,–,–,–,·
CCS(=O)(=O)c1ccc2oc(Nc3cccc(OC)c3)nc2c1,–,·,·,·,·
CCCS(=O)(=O)n1nc(-c2ccc(C)cc2)cc1N,–,–,–,–,·
COc1cc(OC)cc(C(=O)N2CCN=C2SCc2cccnc2)c1,–,–,–,–,·
CCCCCCCCC(=O)NNC(=O)c1c(O)c2ccccc2n(CC)c1=O,13,·,·,·,–
Clc1ccc(CNc2nc(CN3CCOCC3)nc3scc(-c4ccccc4)c23)cc1,–,–,–,–,·
O=C(CSc1ccc(Cl)cc1)N1CCN(c2c(Cl)cccc2[N+](=O)[O-])CC1,16.6,–,–,–,–
Cc1ccc(NC(=O)CSc2nnc(-c3cccs3)n2Cc2ccco2)cc1,12,–,–,–,–
CCCCCC(=O)O[C@]1(C(C)=O)CC[C@H]2[C@@H]3CCC4=CC(=O)CC[C@]4(C)[C@H]3CC[C@@]21C,12,–,–,–,–
